Test results from PMC8802302 (Journal of Medicinal Chemistry, 2021).

Key:
[1] = biological target: T1, DRAK2 (Homo sapiens, UniProt O94768); experiment: Eurofins kinase enzymatic radiometric assay; assay type: biochemical
T1 sequence (O94768 1-372): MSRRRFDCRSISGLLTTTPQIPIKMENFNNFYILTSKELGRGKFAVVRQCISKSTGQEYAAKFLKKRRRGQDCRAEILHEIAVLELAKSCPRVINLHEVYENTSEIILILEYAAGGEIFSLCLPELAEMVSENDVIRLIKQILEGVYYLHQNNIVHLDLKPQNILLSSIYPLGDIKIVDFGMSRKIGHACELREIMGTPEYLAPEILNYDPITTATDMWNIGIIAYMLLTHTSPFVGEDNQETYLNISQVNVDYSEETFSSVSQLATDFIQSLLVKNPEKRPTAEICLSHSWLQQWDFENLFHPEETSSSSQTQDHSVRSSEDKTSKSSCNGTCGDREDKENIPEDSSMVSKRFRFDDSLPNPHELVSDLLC
Procedure, shortened: (§1)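 Radiometric kinase activity assay with ATP at the Km for each kinase. Test compounds were run as 9-point dose–response curves in duplicate to give IC50.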

[2] = biological target: T2, ULK2 (Homo sapiens, UniProt Q8IYT8); experiment: Eurofins kinase enzymatic radiometric assay; assay type: biochemical
T2 sequence (Q8IYT8 1-1036): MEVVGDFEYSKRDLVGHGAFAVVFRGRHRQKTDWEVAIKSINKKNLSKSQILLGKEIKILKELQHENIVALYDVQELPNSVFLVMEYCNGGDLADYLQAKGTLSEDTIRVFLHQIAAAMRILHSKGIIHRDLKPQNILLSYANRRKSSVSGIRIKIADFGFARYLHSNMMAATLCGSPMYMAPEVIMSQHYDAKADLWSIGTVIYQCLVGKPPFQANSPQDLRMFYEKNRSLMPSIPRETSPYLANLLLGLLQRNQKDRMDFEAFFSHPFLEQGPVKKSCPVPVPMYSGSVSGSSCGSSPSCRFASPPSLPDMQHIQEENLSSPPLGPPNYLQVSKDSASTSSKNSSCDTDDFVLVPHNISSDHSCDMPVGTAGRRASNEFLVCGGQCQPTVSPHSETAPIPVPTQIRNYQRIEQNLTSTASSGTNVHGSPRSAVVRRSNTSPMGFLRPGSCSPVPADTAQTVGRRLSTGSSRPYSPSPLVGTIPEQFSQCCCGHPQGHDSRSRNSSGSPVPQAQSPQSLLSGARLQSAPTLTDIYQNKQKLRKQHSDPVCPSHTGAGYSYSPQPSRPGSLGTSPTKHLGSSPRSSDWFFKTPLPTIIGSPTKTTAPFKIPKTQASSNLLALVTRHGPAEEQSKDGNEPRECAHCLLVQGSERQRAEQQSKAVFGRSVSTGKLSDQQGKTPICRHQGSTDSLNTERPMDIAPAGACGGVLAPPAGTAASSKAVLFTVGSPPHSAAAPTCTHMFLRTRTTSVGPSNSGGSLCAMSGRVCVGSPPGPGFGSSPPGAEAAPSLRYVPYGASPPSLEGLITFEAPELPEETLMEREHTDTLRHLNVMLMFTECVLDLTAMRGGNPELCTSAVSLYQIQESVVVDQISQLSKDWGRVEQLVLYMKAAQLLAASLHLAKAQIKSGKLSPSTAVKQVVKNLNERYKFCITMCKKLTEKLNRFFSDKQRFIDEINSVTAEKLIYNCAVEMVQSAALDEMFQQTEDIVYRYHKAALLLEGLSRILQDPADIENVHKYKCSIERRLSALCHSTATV
Procedure, shortened: as §1

[3] = test system: 16-member kinase panel; experiment: Eurofins custom enzymatic kinase panel, count of kinases inhibited; assay type: biochemical; details: 16-member Eurofins panel, 1 μM
Procedure, shortened: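 Radiometric kinase assays were run with ATP at Km. Each test compound was tested at a single concentration of 1 μM, in duplicate, against each panel kinase, with results as percent of control. The count is the number of kinases at ≤ 10 PoC, i.e. inhibited ≥ 90%.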

[4] = test system: 403 wild-type (WT) human kinases; experiment: DiscoverX scanMAX kinome-wide selectivity screen; assay type: binding; details: 403 WT human kinases; for no. kinases with PoC < 10: DiscoverX scanMAX, 1 μM; for S10 (1 μM): Percentage of screened kinases with PoC values < 10 at 1 μM
[5] = biological target: T3, DRAK1 (DRAK1-NLuc) (Homo sapiens, UniProt Q9UEE5); experiment: NanoBRET cellular target engagement assay; assay type: cell-based
T3 sequence (Q9UEE5 1-414): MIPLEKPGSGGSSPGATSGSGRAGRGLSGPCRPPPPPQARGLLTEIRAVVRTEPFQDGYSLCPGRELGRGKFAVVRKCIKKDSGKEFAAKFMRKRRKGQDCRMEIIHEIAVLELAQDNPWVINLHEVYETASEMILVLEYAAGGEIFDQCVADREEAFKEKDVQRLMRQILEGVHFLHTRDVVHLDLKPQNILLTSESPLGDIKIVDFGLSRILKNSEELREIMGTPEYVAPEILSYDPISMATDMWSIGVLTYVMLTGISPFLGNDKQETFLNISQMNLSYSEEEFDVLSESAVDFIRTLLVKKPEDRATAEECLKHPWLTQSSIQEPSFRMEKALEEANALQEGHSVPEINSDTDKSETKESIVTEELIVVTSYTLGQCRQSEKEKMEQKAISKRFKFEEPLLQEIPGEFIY

[6] = biological target: JAK2 (Homo sapiens, UniProt O60674); experiment: Eurofins kinase enzymatic radiometric assay; assay type: biochemical
Procedure, shortened: as §1

Sequence of JAK2 (O60674 whole entry): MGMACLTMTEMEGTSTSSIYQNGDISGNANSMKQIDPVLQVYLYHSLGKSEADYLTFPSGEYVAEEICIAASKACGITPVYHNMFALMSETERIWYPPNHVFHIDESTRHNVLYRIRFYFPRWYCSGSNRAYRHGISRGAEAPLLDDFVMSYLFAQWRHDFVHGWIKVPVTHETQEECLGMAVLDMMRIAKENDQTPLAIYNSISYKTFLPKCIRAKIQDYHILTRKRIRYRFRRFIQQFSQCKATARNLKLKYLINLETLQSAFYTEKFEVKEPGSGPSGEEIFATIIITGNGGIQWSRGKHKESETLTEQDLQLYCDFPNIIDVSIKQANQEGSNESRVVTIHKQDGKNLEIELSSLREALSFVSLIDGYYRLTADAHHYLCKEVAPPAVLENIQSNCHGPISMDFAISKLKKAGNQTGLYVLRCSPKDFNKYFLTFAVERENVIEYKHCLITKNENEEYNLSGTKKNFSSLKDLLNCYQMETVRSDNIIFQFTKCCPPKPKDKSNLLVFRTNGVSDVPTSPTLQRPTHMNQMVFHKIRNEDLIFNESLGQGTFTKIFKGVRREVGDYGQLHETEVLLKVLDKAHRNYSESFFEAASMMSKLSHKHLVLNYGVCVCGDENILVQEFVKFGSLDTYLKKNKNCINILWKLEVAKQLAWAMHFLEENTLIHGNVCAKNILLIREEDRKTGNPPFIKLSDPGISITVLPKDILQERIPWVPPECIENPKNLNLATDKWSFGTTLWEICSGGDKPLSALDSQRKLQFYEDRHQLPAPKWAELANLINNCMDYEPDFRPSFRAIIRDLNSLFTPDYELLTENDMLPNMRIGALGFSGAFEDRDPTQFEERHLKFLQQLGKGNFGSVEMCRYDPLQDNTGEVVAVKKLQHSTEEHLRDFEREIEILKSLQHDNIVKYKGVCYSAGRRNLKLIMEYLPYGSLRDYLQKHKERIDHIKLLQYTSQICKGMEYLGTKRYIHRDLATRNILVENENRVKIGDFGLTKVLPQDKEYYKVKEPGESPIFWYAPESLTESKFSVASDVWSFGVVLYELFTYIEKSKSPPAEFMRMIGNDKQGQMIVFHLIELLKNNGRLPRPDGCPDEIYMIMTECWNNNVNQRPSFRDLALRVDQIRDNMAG

SMILES | IC50 [1] [µM] | IC50 [2] [µM] | no. kinases ≤ 10 PoC in enzyme panel [3] | no. kinases with PoC < 10 [4] | S10 (1 μM) [4] | fold loss in potency, enzymatic versus NanoBRET, DRAK1 [5] [fold] | DRAK1 NanoBRET IC50 ([5]; HEK293, 0.5 μM tracer K-9, n = 1 where no error, SEM n = 3) | IC50 [6] [µM]
Cc1nn(CC(F)(F)F)cc1Nc1ncc(C2CC2)c(NCCCNC(=O)C2CCC2)n1 [Compound 4, N-(3-((5-Cyclopropyl-2-((3-methyl-1-(2,2,2-trifluoroethyl)-1H-pyrazol-4-yl)amino)pyrimidin-4-yl)amino)propyl)cyclobutanecarboxamide] | 0.062 | 1.74 | 1 | 11 | 0.027 | < 10 | submicromolar | –
O=C(NCCCNc1ccnc(Nc2cccc(NC(=O)N3CCCC3)c2)n1)C1CCC1 [Compound 17, N-(3-((4-((3-(Cyclobutanecarboxamido)propyl)amino)pyrimidin-2-yl)amino)phenyl)pyrrolidine-1-carboxamide] | – | – | 0 | 3 | 0.007 | < 10 | – | > 10
